The subject of data set [1] is Mus musculus. Briefly: (§1) Compound is evaluated for acute lethal toxicity by intravenous administration. The format is organism-based. Particulars: in vivo. The gist of the method:
(§2)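 Noninfected mice in groups of eight, given a single intravenous injection of varying doses (mg primaquine base/kg) of free or protein-coupled drug. Highest conjugate dose was limited by solubility.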

Data set [2] is described as follows: as §1. The format is organism-based. As to conditions: mouse, in vivo. The gist of the method: as §2
The species named for data set [3] is Mus musculus. Kind of data set: Compound is evaluated for therapeutic efficacy. Format: ADME, organism-based. Particulars: in vivo. An outline of the steps: (§3)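 Female A/J mice (~20 g, groups of 6–8) inoculated via tail vein with 10^4 Plasmodium berghei sporozoites. Drug, conjugate or carrier alone in 0.5 mL PBS given intravenously 2–3 h later; doses as mg primaquine base/kg. Giemsa-stained thin blood smears were read up to day 12, and mice without parasitemia by day 12 were scored cured. An untreated control group was run per experiment. CPD50 came from probit-transformed dose–response data, with results pooled from at least two experiments.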

The subject of data set [4] is Mus musculus. Kind of data set: Free and protein-conjugated compound is evaluated for curative effect, at the 9.5 mg/kg. The format is functional. The gist of the method: as §3
In data set [5] the test system is Mus musculus. Briefly: Free and protein-conjugated compound is evaluated for curative effect, at the 8 mg/kg. The format is functional. The gist of the method: as §3
Data set [6] deals with Mus musculus. Briefly: Free and protein-conjugated compound is evaluated for curative effect, at the 14.5 mg/kg. Format: functional. An outline of the steps: as §3
Data set [7] relates to Mus musculus. Kind of data set: Free and protein-conjugated compound is evaluated for curative effect, at the 11 mg/kg. Format: functional. The gist of the method:
as §3

Data set [8] concerns Mus musculus. Kind of data set: Free and protein-conjugated compound is evaluated for curative effect, at the 7 mg/kg. Format: functional. An outline of the steps: as §3
The nature of data set [9]: Ratio of LD50 (lethal toxicity in mice) to that of CPD50 (therapeutic efficacy). The format is organism-based. Particulars: mouse, in vivo. The gist of the method:
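Therapeutic index as LD50/CPD50 (mg primaquine base/kg). LD50 came from probit analysis of deaths after intravenous dosing of noninfected mice, groups of eight. CPD50 came from probit analysis of cure (no parasitemia by day 12) in A/J mice given intravenous drug 2–3 h after intravenous inoculation of 10^4 P. berghei sporozoites.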

Structures are written as SMILES. Values joined by “and” are separate entries in the source; they are usually repeats but may differ in a detail not shown here. Equal values may be shown once.

In the data set on Mus musculus [1], `COc1cc(NC(C)CCCN)c2ncccc2c1` (centres undefined) [PRIMAQUINE] gave an LD10 of 13 mg/kg. Besides, the LD50 (in general, the dose at which mortality reaches 50%) in data set [2] worked out at 16 mg/kg. Besides, the CPD50 in the data set filed under Mus musculus [3] is 13 mg/kg and 20 mg/kg. Also, the Cure was 13% with Mus musculus [4]; 13% with Mus musculus [5]; 69% in the data set with Mus musculus [6]; 20% in the data set with Mus musculus [7]; 0% in the data set on Mus musculus [8]. For the same compound, the selectivity ratio in data set [9] turned out to be 1.2.

These data come from ChEMBL document CHEMBL1123441, “Carrier-linked primaquine in the chemotherapy of malaria” (J Med Chem, 1986).
